Data: ChEMBL document CHEMBL1122629, “Potent and selective antagonists of the antidiuretic responses to arginine-vasopressin based on modifications of [1-(beta-mercapto-beta,beta-pentamethylenepropionic acid),2-D-isoleucine,4- valine]arginine-vasopressin at position 4” (J Med Chem, 1984)
*1 amine or outer side, *2 acyl side, *3 side chain or, on linkers, in order; H or OH if unused. Where a SMILES comes first, the peptide text is derived from it. Bridges are numbered along the chain shown (N, C = ends). [ ]: non-standard residue; d: D form. X1 = O=C(CC1(S[*:2])CCCCC1)[*:1]; Orn = NCCC[C@H](N)C(=O)O

Assays:
Rattus norvegicus [1] = assay: In vivo antidiuretic activity in rat measured as dose that reduced the response seen with 2x units of agonist to equal the response seen with 1x unit of agonist administered before antagonist; type: functional, Urine
Method in brief: (§1)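 Antidiuretic assay in rats under ethanol anaesthesia against the USP posterior pituitary reference standard. Standard given 20 min after antagonist, or 10 min for analogues lacking agonism. Each peptide given at a high and a low dose. ED is the dose (nmol/kg) that cuts the response to 2x units of agonist to the response to 1x unit given before antagonist. […] Means ± SE, n assays.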

Rattus norvegicus [2] = assay: In vivo anti-vasopressor activity in phenoxybenzamine-treated rats under urethane anesthesia is measured as effective dose; type: functional
Method in brief: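 Intravenous vasopressor assay in phenoxybenzamine-treated rats under urethane anaesthesia, agonist USP posterior pituitary reference standard. ED is the dose (nmol/kg) that reduces the response to 2x units of agonist to that of 1x unit given before antagonist. […] Means ± SE, number of assays given.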

[3] = Ratio of anti-vasopressor ED50 to antiantidiuretic ED50; type: functional, Urine
Method in brief: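 Ratio of antivasopressor ED to antiantidiuretic ED. Each ED is the dose (nmol/kg) that lowers the response to 2x units of agonist to that of 1x unit before antagonist. Measured in rats: vasopressor assay in phenoxybenzamine-treated, urethane-anaesthetised animals; antidiuretic assay under ethanol anaesthesia.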

Rattus norvegicus [4] = species on record: Rattus norvegicus; assay: Anti-oxytocic activity on isolated rat uterus in absence of Mg2+. pA2 value is negative logarithm of effective dose (ED); type: functional; details: read-out: pA2 (converted)
Method in brief: (§2)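 Isolated rat uterus, with USP posterior pituitary reference standard as agonist. Antagonism expressed as pA2.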

Rattus norvegicus [5] = species on record: Rattus norvegicus; assay: Anti-oxytocic activity on isolated rat uterus in presence of 0.5 mM of Mg2+. pA2 value is negative logarithm of effective dose (ED); type: functional; details: read-out: pA2 (converted); method in brief: as §2
Rattus norvegicus [6] = species on record: Rattus norvegicus; assay: Antidiuretic activity in rats and pA2 value is negative logarithm of effective dose (ED); type: functional, organism-based; details: Urine, read-out: pA2 (converted); method in brief: as §1
Rattus norvegicus [7] = assay: Evaluated in vivo for logarithm effective dose (ED); type: functional, organism-based

## CC[C@@H](C)[C@H]1NC(=O)CC2(CCCCC2)SSC[C@@H](C(=O)N2CCC[C@H]2C(=O)N[C@@H](CCCN=C(N)N)C(=O)NCC(N)=O)NC(=O)[C@H](CC(N)=O)NC(=O)[C@H](CCCN)NC(=O)[C@H](Cc2ccccc2)NC1=O
Rattus norvegicus [1]
  ED: 49 nmol/kg
Rattus norvegicus [2]
  ED: 11.9 nmol/kg
[3]
  Ratio: 0.24

## CC[C@@H](C)[C@H]1NC(=O)CC2(CCCCC2)SSC[C@@H](C(=O)N2CCC[C@H]2C(=O)N[C@@H](CCCN=C(N)N)C(=O)NCC(N)=O)NC(=O)[C@H](CC(N)=O)NC(=O)[C@H](CC(N)=O)NC(=O)[C@H](Cc2ccccc2)NC1=O [listing 1 of 2 here]
Rattus norvegicus [4]
  Kb: 11.7 nM
Rattus norvegicus [5]
  Kb: 39.8 nM
Rattus norvegicus [6]
  Kb: 309 nM
Rattus norvegicus [7]
  in vivo pA2 effective dose (as concentration): 55 nM

## CC[C@@H](C)[C@H]1NC(=O)CC2(CCCCC2)SSC[C@@H](C(=O)N2CCC[C@H]2C(=O)N[C@@H](CCCN=C(N)N)C(=O)NCC(N)=O)NC(=O)[C@H](CC(N)=O)NC(=O)[C@H](CC(N)=O)NC(=O)[C@H](Cc2ccccc2)NC1=O [listing 2 of 2 here]
Rattus norvegicus [1]
  ED: 25 nmol/kg
Rattus norvegicus [2]
  ED: 3.9 nmol/kg
[3]
  Ratio: 0.16

## CC[C@@H](C)[C@H]1NC(=O)CC2(CCCCC2)SSC[C@@H](C(=O)N2CCC[C@H]2C(=O)N[C@@H](CCCN=C(N)N)C(=O)NCC(N)=O)NC(=O)[C@H](CC(N)=O)NC(=O)[C@H](C(C)C)NC(=O)[C@H](Cc2ccccc2)NC1=O
[3]
  Ratio: 12

## CC[C@@H](C)[C@H]1NC(=O)CC2(CCCCC2)SSC[C@@H](C(=O)N2CCC[C@H]2C(=O)N[C@@H](CCCN=C(N)N)C(=O)NCC(N)=O)NC(=O)[C@H](CC(N)=O)NC(=O)[C@H](Cc2ccccc2)NC(=O)[C@H](Cc2ccccc2)NC1=O
Rattus norvegicus [4]
  Kb: 74.1 nM
Rattus norvegicus [5]
  Kb: 120 nM

## CC[C@@H](C)[C@H]1NC(=O)CC2(CCCCC2)SSC[C@@H](C(=O)N2CCC[C@H]2C(=O)N[C@@H](CCCN=C(N)N)C(=O)NCC(N)=O)NC(=O)[C@H](CC(N)=O)NC(=O)[C@H](CC2CCCCC2)NC(=O)[C@H](Cc2ccccc2)NC1=O [listing 1 of 2 here]
Rattus norvegicus [4]
  Kb: 36.3 nM
Rattus norvegicus [5]
  Kb: 81.3 nM
Rattus norvegicus [6]
  Kb: 229 nM
Rattus norvegicus [7]
  in vivo pA2 effective dose (as concentration): 275 nM

## CC[C@@H](C)[C@H]1NC(=O)CC2(CCCCC2)SSC[C@@H](C(=O)N2CCC[C@H]2C(=O)N[C@@H](CCCN=C(N)N)C(=O)NCC(N)=O)NC(=O)[C@H](CC(N)=O)NC(=O)[C@H](CC2CCCCC2)NC(=O)[C@H](Cc2ccccc2)NC1=O [listing 2 of 2 here]
Rattus norvegicus [1]
  ED: 15.6 nmol/kg
Rattus norvegicus [2]
  ED: 19.1 nmol/kg
[3]
  Ratio: 1.2

## CC[C@@H](C)[C@H]1NC(=O)CC2(CCCCC2)SSC[C@@H](C(=O)N2CCC[C@H]2C(=O)N[C@@H](CCCN=C(N)N)C(=O)NCC(N)=O)NC(=O)[C@H](CC(N)=O)NC(=O)[C@H](CO)NC(=O)[C@H](Cc2ccccc2)NC1=O
Rattus norvegicus [1]
  ED: 4.6 nmol/kg
Rattus norvegicus [2]
  ED: 45 nmol/kg
[3]
  Ratio: 10

## CC[C@@H](C)[C@H]1NC(=O)CC2(CCCCC2)SSC[C@@H](C(=O)N2CCC[C@H]2C(=O)N[C@@H](CCCN=C(N)N)C(=O)NCC(N)=O)NC(=O)[C@H](CC(N)=O)NC(=O)[C@H](CCCCN)NC(=O)[C@H](Cc2ccccc2)NC1=O [listing 1 of 2 here]
Rattus norvegicus [4]
  Kb: 79.4 nM
Rattus norvegicus [5]
  Kb: 251 nM
Rattus norvegicus [6]
  Kb: 174 nM

## CC[C@@H](C)[C@H]1NC(=O)CC2(CCCCC2)SSC[C@@H](C(=O)N2CCC[C@H]2C(=O)N[C@@H](CCCN=C(N)N)C(=O)NCC(N)=O)NC(=O)[C@H](CC(N)=O)NC(=O)[C@H](CCCCN)NC(=O)[C@H](Cc2ccccc2)NC1=O [listing 2 of 2 here]
Rattus norvegicus [1]
  ED: 11.9 nmol/kg

## CC[C@@H](C)[C@H]1NC(=O)CC2(CCCCC2)SSC[C@@H](C(=O)N2CCC[C@H]2C(=O)N[C@@H](CCCN=C(N)N)C(=O)NCC(N)=O)NC(=O)[C@H](CC(N)=O)NC(=O)[C@H](CC(C)C)NC(=O)[C@H](Cc2ccccc2)NC1=O
Rattus norvegicus [1]
  ED: 11 nmol/kg
Rattus norvegicus [2]
  ED: 12.4 nmol/kg
[3]
  Ratio: 1.1

## NCCC[C@@H]1NC(=O)[C@H](Cc2ccccc2)NC(=O)[C@@H](Cc2ccccc2)NC(=O)CC2(CCCCC2)SSC[C@@H](C(=O)N2CCC[C@H]2C(=O)N[C@@H](CCCN=C(N)N)C(=O)NCC(N)=O)NC(=O)[C@H](CC(N)=O)NC1=O ([dF]F[Orn]NCPRG-NH2; linker N-5 via X1)
Rattus norvegicus [1]
  ED: 21.3 nmol/kg
Rattus norvegicus [2]
  ED: 1.9 nmol/kg
[3]
  Ratio: 0.09
